Runt-CBFb FRET: blocks binding of human RUNX1 Runt domain to CBFb. hit rate 0.46% among 220,000. Cerulean-Runt/Venus-CBFb FRET ratio 530/480, 1 h. Q01196+Q13951. AID 1496. inhibition, % at 20 µM;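 active = inhibition over about 50% at 20 µM in the single-dose screen, limit read from the data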
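Measured by: fluorescence energy transfer, 422 nm excitation, 530/480 nm emission; Assay system: Cerulean-Runt domain; Medium: Tris pH 7.5 buffer with BSA; Measure: loss of energy transfer signal; Controls: 5 µM unlabeled CBFb as full-inhibition high control; Incubation: protein complex preformed 1 h, compound exposure 1 h, room temperature, dark.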
PKD1 inh: PKD1 (human) kinase inhibition; PKD1 kinase fluorescence polarization assay; AID 797; hit rate 0.056% among 200,000; inhibition, % (test concentration not listed)
Target sequence (Q15139 whole entry, looked up): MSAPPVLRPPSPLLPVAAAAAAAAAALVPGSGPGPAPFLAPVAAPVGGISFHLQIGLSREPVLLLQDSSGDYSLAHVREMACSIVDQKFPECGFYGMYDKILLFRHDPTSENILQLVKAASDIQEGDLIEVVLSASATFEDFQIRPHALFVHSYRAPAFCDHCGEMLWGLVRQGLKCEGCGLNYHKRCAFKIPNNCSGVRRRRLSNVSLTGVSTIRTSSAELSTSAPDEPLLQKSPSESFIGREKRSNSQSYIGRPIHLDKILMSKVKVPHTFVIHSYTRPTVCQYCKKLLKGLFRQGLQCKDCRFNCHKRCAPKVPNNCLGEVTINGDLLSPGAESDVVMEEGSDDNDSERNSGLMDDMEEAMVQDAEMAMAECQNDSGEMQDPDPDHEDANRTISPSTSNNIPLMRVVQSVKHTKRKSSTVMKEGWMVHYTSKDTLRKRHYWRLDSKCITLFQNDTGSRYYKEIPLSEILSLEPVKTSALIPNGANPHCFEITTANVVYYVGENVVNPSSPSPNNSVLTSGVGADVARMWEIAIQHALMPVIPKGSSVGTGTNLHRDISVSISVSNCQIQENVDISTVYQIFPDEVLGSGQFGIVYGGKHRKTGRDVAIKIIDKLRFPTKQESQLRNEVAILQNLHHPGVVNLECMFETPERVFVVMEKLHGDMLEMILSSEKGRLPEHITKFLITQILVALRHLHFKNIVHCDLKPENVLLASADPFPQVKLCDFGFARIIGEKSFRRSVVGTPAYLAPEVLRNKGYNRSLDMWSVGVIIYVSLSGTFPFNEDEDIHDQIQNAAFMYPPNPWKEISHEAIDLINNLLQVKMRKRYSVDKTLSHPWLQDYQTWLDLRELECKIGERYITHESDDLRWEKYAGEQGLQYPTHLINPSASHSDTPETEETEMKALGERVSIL
MEX-5 binding: C. elegans MEX-5 TCR-2 RNA binding activity; Q9XUB2; MEX-5/FITC-TCR2 RNA binding, fluorescence polarization; hits give low values; activity score (negative = inhibition of binding), % at 10 µM; hit rate 0.38% among 300,000; AID 1832;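 active = inhibition past about -25% in most replicates, and total fluorescence under double the plate's negative control median, limit read from the data; inconclusive = replicates evenly split on the limit, or fluorescence at least double controls; inactive = too little inhibition in most replicates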
EBV gp42 block: EBV gp42 inhibition; Q1HVG2; Fluorescence polarization binding assay, mP read-out; inhibition, % (tested at 21.74 µM); hit rate 0.42% among 220,000
Runt-SMMHC FRET: Runt domain-CBFb-SMMHC interaction inhibition | Q01196+Q13951 | Cerulean-Runt/Venus-CBFb-SMMHC FRET ratio 530/480, 1 h | inhibition, % at 20 µM | hit rate 0.74% among 220,000 | AID 1434;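 active = mean inhibition across duplicate retests at 20 µM reaching about 50%, limit read from the data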;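 also: inhibitors lower the FRET ratio by blocking Runt binding to CBFb-SMMHC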
RanGTP-Imp inh: disruptors of Ran-importin-beta complex formation – biochemical, FRET, CFP-Ran, YFP-importin-beta, homogeneous, primary screen | cell-free CFP-Ran/YFP-importin-beta FRET ratio | inhibition, % (no concentration beside the values) | hit rate 1.1% among 300,000 | AID 2216;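 active = more than half of the replicate wells show a fall in the fluorescence ratio signal beyond about 16%, limit read from the data, passing the limit was not always enough; inconclusive = exactly half of the replicate wells pass the set limit; inactive = fewer than half of replicates pass the limit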
Numbers stand for hits; n = inactive; u = inconclusive; x = no result given. Hits are enriched below; roughly 2% of the tested compounds scored in any of these assays. Rule as the data show it, unless noted: active = inhibition above about 50%; inactive = the rest.

SMILES | Runt-CBFb FRET | PKD1 inh | MEX-5 binding | EBV gp42 block | Runt-SMMHC FRET | RanGTP-Imp inh
O=C(Nc1ccc2nc(-c3cccs3)c(-c3cccs3)nc2c1)N1CCOCC1 | n | n | n | n | 62 | 96
O=C1C2=C(SCCS2)C(=O)N1c1ccccc1 | n | n | -45 | n | n | n
Cc1cc(C(=O)NN)c2cc(Br)ccc2n1 | n | n | n | n | n | n
CS(=O)(=O)N1N=C(c2ccccc2)CC1c1ccc2c(c1)OCO2 (stereo not drawn) | n | n | n | 91 | n | n
O=c1cc2oc3cc(O)c(O)cc3c(-c3ccccc3O)c-2cc1O | n | x | x | 150 | n | x
O=c1[nH]c(C(Cl)Cl)nc2sc3c(c12)CCN(Cc1ccccc1)C3 | 54 | n | n | 56 | x | 37
O=C(CCN1C(=O)c2ccccc2C1=O)Nc1ccccc1C(F)(F)F | x | x | n | x | x | u
COc1ccc(OC)c(N=c2oc3cc(O)ccc3cc2C(N)=O)c1 | 120 | n | n | n | 117 | 158
CCC1(c2ccc(F)cc2)NC(=O)N(CC(=O)Nc2ccccc2C)C1=O (stereo not drawn) | x | x | n | x | x | n
COc1ccc(OC)c(C2C3CN(C(C)C)CC=C3C(C#N)=C(N)C2(C#N)C#N)c1 (stereo not drawn) | n | n | -38 | n | 79 | 31
O=c1[nH]c(-[n+]2ccccc2)c(/C=N/NC([S-])=Nc2ccccc2)s1 | n | x | -82 | n | n | n
O=C(CC1C(=O)NCCN1Cc1cccc(F)c1)NCCCOc1cccnc1 (stereo not drawn) | x | x | n | x | x | n
Cc1ccc(S(=O)(=O)c2cc3c(=O)n4ccccc4nc3n(CC3CCCO3)c2=N)cc1 (stereo not drawn) | x | n | x | x | x | x
CCOC(=O)/C(=C/c1ccc(N2CCC(c3ccccc3)=N2)cc1)C(C)=O | n | n | -33 | 156 | 79 | n
COc1ccc(N2CCN(C(=O)CSc3nnc(NC(=O)C4CCC4)s3)CC2)cc1 | n | n | n | n | n | n
CCC(CO)(CO)N(CC(=O)Nc1ccc(OC)cc1)CC(=O)Nc1ccc(OC)cc1 | x | x | n | x | x | 28
O=C(O)C1CC(=O)N(CCc2ccc(F)cc2)C1 (stereo not drawn) | x | x | n | x | x | n
CCN(CC)Cc1nc2c(c(=O)[nH]1)C(CC)(CC)Cc1ccccc1-2 | x | x | n | x | x | n
Oc1ccc(NC(=S)N=Nc2c(O)[nH]c3ccccc23)cc1 | n | n | -26 | n | n | n
NC(=O)CC(NC(=O)c1ccc(Br)cc1)c1ccc(NC2CCCCCC2)c([N+](=O)[O-])c1 (stereo not drawn) | x | x | n | x | x | n
NC(=O)c1c(NC(=O)c2c(F)cccc2F)sc2c1CCN(Cc1ccccc1)C2 | x | x | -35.4 | x | x | 163.4
O=S(=O)(Nc1ccc(O)c2ccccc12)c1ccc(Br)cc1 | x | x | -27 | x | x | n
COc1ccc(OC)c(-c2c3cc(O)c(=O)cc-3oc3cc(O)c(O)cc23)c1 | n | n | x | 168 | n | x
CC1(C)CC(=O)C=C(NC2CCCCCCC2)C1 | n | n | n | n | n | n
CC1(C)N=C(N)N=C(N)N1c1ccc(Oc2ccc(Cl)cc2)c(Cl)c1 | x | x | n | x | x | n
SMILES | Runt-CBFb FRET | PKD1 inh | MEX-5 binding | EBV gp42 block | Runt-SMMHC FRET | RanGTP-Imp inh
COc1ccc2nc(N3C(=O)/C(=C/c4ccc(Cl)cc4)NC3=S)sc2c1 | n | n | x | 54 | n | x
NC(=O)COc1ccc2cc(-c3ccccc3)c(=O)oc2c1 | x | x | n | x | x | n
Cc1cc(-c2nn(-c3ccccc3)cc2/C=C2\SC(N)=NC2=O)ccc1OC(C)C | n | n | n | n | n | n
CCNc1c2c3c(cccc3n(C)c1=O)C(=O)c1ccccc1-2 | n | n | u | n | n | n
CC(C)c1ccc(/C=C2\Oc3c(ccc(O)c3CN3CCN(C)CC3)C2=O)cc1 | n | n | n | n | 88 | x
COc1ccccc1-n1nnnc1SCC(=O)N1CCCC1=O | x | x | n | x | x | n
Fc1ccc(C2=CC(c3ccco3)n3ncnc3N2)cc1 (stereo not drawn) | n | n | -51 | n | n | n
CC(NC(=O)c1ccco1)C(=O)NC(C)c1cc(F)c(Cl)cc1Cl (stereo not drawn) | x | x | n | x | x | n
Cc1ccc(/C=C2\Oc3c(ccc(O)c3CN3CCN(CCO)CC3)C2=O)cc1 | n | n | -32 | n | 90 | 35
COc1ccc(CC(=O)OC(C)C(=O)c2ccc(C)cc2)cc1 (stereo not drawn) | x | x | n | x | x | n
O=C(Nc1cccc(Br)c1)c1ccc(OC2CSC2)cc1 | n | n | n | n | n | n
O=C1SC(SCc2ccccc2)=N/C1=C\c1ccc(C(=O)O)cc1 | n | n | -58 | n | n | n
CCOC(=O)c1sc2nc(-c3ccccc3)ccc2c1N | n | n | n | n | n | 30
CC1(C)CCCN(C(=O)c2coc(=O)c(Br)c2)C1 | n | n | -28 | 52 | n | n
Cc1oc(/N=C/c2ccc(O)cc2O)c(C#N)c1C | 78 | n | u | n | 90 | 82
COc1ccc2c(c1)O/C(=C\c1ccccc1C)C2=O | x | x | n | x | x | n
COc1ccc(CCN2CCCn3c2nc2c3c(=O)n(CC(C)C)c(=O)n2C)cc1OC | x | x | n | x | x | n
CN1CCc2c(sc(NC(=O)c3ccc4ccccc4c3)c2C(N)=O)C1 | x | x | -92 | x | x | x
CCc1nc(SCC(=O)O)c(C#N)cc1C | n | n | n | n | n | n
CC(=O)c1cn(Cc2ccccc2)c(=O)[nH]c1=O | n | n | n | n | n | n
COc1ccccc1CN1CC(C(=O)NCCn2ccc(C)n2)CCC1=O (stereo not drawn) | x | x | n | x | x | n
COc1cc(C2/C(=C(\O)c3ccc4c(c3)CC(C)O4)C(=O)C(=O)N2CCN2CCOCC2)cc(OC)c1OC (stereo not drawn) | x | x | n | x | x | n
Cc1cc(C)c[n+](-c2[nH]c(=O)sc2/C=N/NC([S-])=Nc2ccccc2)c1 | n | n | -49 | n | n | n
CC(=O)N1[C@H](C)C=C[C@]1(Cc1ccccc1)C(=O)NCCN1CCOCC1 | x | x | n | x | x | n
Nc1c(C(=O)OCC2CCCO2)c2nc3ccccc3nc2n1C1CCCCC1 (stereo not drawn) | n | n | n | n | 67 | n
SMILES | Runt-CBFb FRET | PKD1 inh | MEX-5 binding | EBV gp42 block | Runt-SMMHC FRET | RanGTP-Imp inh
Cc1ccc(-c2nc(C=Nc3ccc(O)cc3)c(O)o2)cc1 | n | n | -37 | n | n | 22
O=C(CCC1CCCCC1)NCCN1C2=NC[C@H](Cc3ccc(O)cc3)N2C[C@H]1Cc1ccc(O)cc1 | n | n | n | n | n | 15.5
O=C(O)CCc1ccc(-c2ccc(F)cc2)n1CC1CCCO1 (stereo not drawn) | n | n | n | n | n | n
CC1(OC(=O)c2cccs2)C(=O)C=C2C=C(c3ccsc3)OC=C2C1=O (stereo not drawn) | x | x | -27 | x | x | n
C[C@@H](C(=O)N1CCN(Cc2ccc3c(c2)OCO3)CC1)n1nnc2ccccc2c1=O | x | x | n | x | x | n
COC(=O)c1ccc2[nH]c(C)c(CN3CCCC3)c(=O)c2c1 | n | n | n | n | 64 | n

Screening results deposited in PubChem by several laboratories.
